Data as given in ChEMBL document CHEMBL1159121, “Synthesis, in vitro structure-activity relationship, and in vivo studies of 2-arylthiazolidine-4-carboxylic acid amides as anticancer agents” (Bioorg Med Chem, 2010).
pIC50: −log10 of the molar value.

What was measured:
SNB-19 = test: Growth inhibition of human SNB19 cells; type: functional
OVCAR-8 = test: Growth inhibition of human OVCAR8 cells; type: functional
OVCAR-5 = test: Growth inhibition of human OVCAR5 cells; type: functional
OVCAR-4 = test: Growth inhibition of human OVCAR4 cells; type: functional
LOX IMVI = test: Growth inhibition of human LOXIMVI cells; type: functional
SK-OV-3 = test: Growth inhibition of human SKOV3 cells; type: functional
PC-3 = test: Growth inhibition of human PC3 cells; type: functional
SF-539 = test: Growth inhibition of human SF539 cells; type: functional
RXF 393 = test: Growth inhibition of human RXF393 cells; type: functional
COLO 205 = test: Growth inhibition of human COLO205 cells; type: functional
MOLT-4 = test: Growth inhibition of human MOLT4 cells; type: functional
HT-29 = test: Growth inhibition of human HT-29 cells; type: functional
[1] = Growth inhibition of human […] cells; type: functional
[2] = Cytotoxicity against human fibroblasts after 48 hrs by SRB assay; type: cell-based; conditions: Fibroblast
In short: (§1)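 Melanoma lines and control fibroblasts grown at 37 °C, 5% CO2, then exposed to a wide concentration range for 48 h in round-bottom 96-well plates. Fixed with 10% TCA, stained with SRB, protein read at 560 nm. IC50 (50% growth inhibition versus untreated) obtained by nonlinear regression.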

TK-10 = test: Growth inhibition of human TK10 cells; type: functional
HCC 2998 = test: Growth inhibition of human HCC2998 cells; type: functional
NCI-H322M = test: Growth inhibition of human NCI-H322M cells; type: functional
A498 = test: Growth inhibition of human A498 cells; type: functional
SK-MEL-28 = test: Growth inhibition of human SK-MEL-28 cells; type: functional
SK-MEL-5 = test: Growth inhibition of human SK-MEL-5 cells; type: functional
HCT-116 = test: Growth inhibition of human HCT116 cells; type: functional
CCRF-CEM = test: Growth inhibition of human CCRF-CEM cells; type: functional
[3] = Antiproliferative activity against human WM164 cells after 48 hrs by SRB assay; type: functional, cell-based; conditions: WM164, 48 h; in short: as §1
SNB-75 = test: Growth inhibition of human SNB75 cells; type: functional
HL-60(TB) = test: Growth inhibition of human HL-60(TB) cells; type: functional
UO-31 = test: Growth inhibition of human UO31 cells; type: functional
[4] = Growth inhibition of human Hs 578T cells; type: functional
U-251 = test: Growth inhibition of human U251 cells; type: functional
ACHN = test: Growth inhibition of human ACHN cells; type: functional
MDA-MB-435 = test: Growth inhibition of human MDA-MB-435 cells; type: functional
MDA-MB-231 = test: Growth inhibition of human MDA-MB-231 cells; type: functional
NCI-H226 = test: Growth inhibition of human NCI-H226 cells; type: functional
EKVX = test: Growth inhibition of human EKVX cells; type: functional
HOP-62 = test: Growth inhibition of human HOP62 cells; type: functional
DU-145 = test: Growth inhibition of human DU145 cells; type: functional
NCI/ADR-RES = test: Growth inhibition of human NCI/ADR-RES cells; type: functional
UACC-62 = test: Growth inhibition of human UACC62 cells; type: functional
786-0 = test: Growth inhibition of human 786-0 cells; type: functional
IGROV-1 = test: Growth inhibition of human IGROV1 cells; type: functional
NCI-H23 = test: Growth inhibition of human NCI-H23 cells; type: functional
RH7777 = test: Cytotoxicity against rat RH7777 cells after 96 hrs by SRB assay; type: cell-based; conditions: RH7777, 96 h
In short: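 Prostate lines in RPMI1640/10% FBS; RH7777 in DMEM/10% FBS. Cells TCA-fixed, stained with 0.4% SRB, absorbance read at 540 nm. IC50 from nonlinear regression of % survival against concentration.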

[5] = read-out: LC50 (the source's name)

Structure (SMILES): CCCCCCCCCCCCCCCCCCNC(=O)[C@@H]1CSC(c2ccccc2)N1 (mixture of isomers)
- GI50 (SNB-19): 2.03 µM
- TGI (SNB-19): 3.66 µM
- CC50 (SNB-19; [5]): 6.6 µM
- GI50 (OVCAR-8): 2.24 µM
- TGI (OVCAR-8): 6.14 µM
- CC50 (OVCAR-8; [5]): > 100 µM
- GI50 (OVCAR-5): 1.91 µM
- TGI (OVCAR-5): 3.32 µM
- CC50 (OVCAR-5; [5]): 5.76 µM
- GI50 (OVCAR-4): 2.61 µM
- TGI (OVCAR-4): 5.41 µM
- CC50 (OVCAR-4; [5]): 17.5 µM
- GI50 (LOX IMVI): 1.23 µM
- TGI (LOX IMVI): 2.59 µM
- CC50 (LOX IMVI; [5]): 5.48 µM
- GI50 (SK-OV-3): 2.9 µM
- TGI (SK-OV-3): 5.65 µM
- CC50 (SK-OV-3; [5]): 18.6 µM
- GI50 (PC-3): 2.97 µM
- TGI (PC-3): 10.7 µM
- CC50 (PC-3; [5]): 32.8 µM
- GI50 (SF-539): 1.72 µM
- TGI (SF-539): 3.09 µM
- CC50 (SF-539; [5]): 5.56 µM
- GI50 (RXF 393): 1.55 µM
- TGI (RXF 393): 3.01 µM
- CC50 (RXF 393; [5]): 5.85 µM
- GI50 (COLO 205): 2.32 µM
- TGI (COLO 205): 4.98 µM
- CC50 (COLO 205; [5]): 12.7 µM
- GI50 (MOLT-4): 0.86 µM
- TGI (MOLT-4): 2.43 µM
- CC50 (MOLT-4; [5]): 6.51 µM
- GI50 (HT-29): 1.75 µM
- TGI (HT-29): 3.41 µM
- CC50 (HT-29; [5]): 6.67 µM
- GI50 [1]: 2.12 µM
- TGI [1]: 4.63 µM
- CC50 [1, 5]: 11.7 µM
- pIC50 [2]: 4.53
- GI50 (TK-10): 7.46 µM
- TGI (TK-10): 29.2 µM
- CC50 (TK-10; [5]): > 100 µM
- GI50 (HCC 2998): 0.54 µM
- TGI (HCC 2998): 1.8 µM
- CC50 (HCC 2998; [5]): 4.24 µM
- GI50 (NCI-H322M): 2.28 µM
- TGI (NCI-H322M): 5.15 µM
- CC50 (NCI-H322M; [5]): 15.4 µM
- GI50 (A498): 2.73 µM
- TGI (A498): 5.3 µM
- CC50 (A498; [5]): 11.5 µM
- GI50 (SK-MEL-28): 1.49 µM
- TGI (SK-MEL-28): 2.81 µM
- CC50 (SK-MEL-28; [5]): 5.3 µM
- GI50 (SK-MEL-5): 1.92 µM
- TGI (SK-MEL-5): 3.63 µM
- CC50 (SK-MEL-5; [5]): 6.87 µM
- GI50 (HCT-116): 1.31 µM
- TGI (HCT-116): 2.58 µM
- CC50 (HCT-116; [5]): 5.08 µM
- GI50 (CCRF-CEM): 0.56 µM
- TGI (CCRF-CEM): 2.1 µM
- CC50 (CCRF-CEM; [5]): 6.5 µM
- pIC50 [3]: 5.36
- GI50 (SNB-75): 2.64 µM
- TGI (SNB-75): 4.15 µM
- CC50 (SNB-75; [5]): 6.54 µM
- GI50 (HL-60(TB)): 2.03 µM
- TGI (HL-60(TB)): 3.8 µM
- CC50 (HL-60(TB); [5]): 7.11 µM
- GI50 (UO-31): 2.31 µM
- TGI (UO-31): 5.38 µM
- CC50 (UO-31; [5]): 16.3 µM
- GI50 [4]: 1.82 µM
- TGI [4]: 4.08 µM
- CC50 [4, 5]: 9.14 µM
- GI50 (U-251): 1.8 µM
- TGI (U-251): 3.19 µM
- CC50 (U-251; [5]): 5.65 µM
- GI50 (ACHN): 2.12 µM
- TGI (ACHN): 4.9 µM
- CC50 (ACHN; [5]): 13.5 µM
- GI50 (MDA-MB-435): 2.01 µM
- TGI (MDA-MB-435): 4.12 µM
- CC50 (MDA-MB-435; [5]): 8.45 µM
- GI50 (MDA-MB-231): 1.61 µM
- TGI (MDA-MB-231): 3.12 µM
- CC50 (MDA-MB-231; [5]): 6.05 µM
- GI50 (NCI-H226): 2.06 µM
- TGI (NCI-H226): 3.83 µM
- CC50 (NCI-H226; [5]): 7.11 µM
- GI50 (EKVX): 2.12 µM
- TGI (EKVX): 4.72 µM
- CC50 (EKVX; [5]): 12.3 µM
- GI50 (HOP-62): 1.77 µM
- TGI (HOP-62): 3.15 µM
- CC50 (HOP-62; [5]): 5.61 µM
- GI50 (DU-145): 3.78 µM
- TGI (DU-145): 15.7 µM
- CC50 (DU-145; [5]): 39.6 µM
- GI50 (NCI/ADR-RES): 2.02 µM
- TGI (NCI/ADR-RES): 3.85 µM
- CC50 (NCI/ADR-RES; [5]): 7.37 µM
- GI50 (UACC-62): 2.14 µM
- TGI (UACC-62): 3.78 µM
- CC50 (UACC-62; [5]): 6.68 µM
- GI50 (786-0): 1.78 µM
- TGI (786-0): 3.17 µM
- CC50 (786-0; [5]): 5.63 µM
- GI50 (IGROV-1): 2.3 µM
- TGI (IGROV-1): 5.47 µM
- CC50 (IGROV-1; [5]): 18.9 µM
- GI50 (NCI-H23): 1.84 µM
- TGI (NCI-H23): 3.36 µM
- CC50 (NCI-H23; [5]): 6.17 µM
- pIC50 (RH7777): < 4.70
